The RNAGym collection of RNA variant scans (doi:10.1038/s41586-018-0170-7)

B1: tRNA (parent)
chain: GUUCCGUUGGCGUAAUGGUAACGCGUCUCCCUCCUAAGGAGAAGACUGCGGGUUCGAGUCCCGUACGGAACG

Variants of: B1
Experiment: yeast fitness, log relative to wild type (ln ratio); higher = fitter; tRNA-Arg(CCU), competitive growth, 37 C, 1 M NaCl
Outline: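 A combinatorial tRNA-Arg(CCU) variant library was carried on a HIS3 centromeric plasmid in BY4742 lacking the chromosomal gene, from two independent transformations. Pools grew 4 generations in SC-HIS at 30 °C, then ~6.5 generations (~26.5 h) in SC-HIS 1M NaCl at 37 °C, with three outputs per input. Variants were counted by 125 bp paired-end Illumina sequencing. Fitness is ln of each genotype's generations (OD-scaled log2 output/input frequency, inverse-variance weighted across replicates) over the wild-type's.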

| Variant | yeast fitness (ln) |
| --- | --- |
| U2G G6A A43C C46U C66U A70U | -0.000672 |
| G1A U2G G6U A43C C66U A70U C71U | -0.237 |
| G1A U2C A43C C46U A69G A70U C71U | -0.384 |
| G1A G6A C27U C66A A69G A70G C71U | -0.392 |
| G1A C27U C46U C66A | -0.151 |
| G1A U2G G6A C27U A43C C66U A70U | -0.236 |
| U2G G6U A43C C66A C71U | -0.324 |
| G1A G6A A43C C46U A69G A70U C71U | -0.473 |
| U2C C27U C46U C66A | -0.143 |
| G6U C27U C46U C66A A70U | -0.084 |
| U2G G6A C27U A43C C46U C66U A69G A70G C71U | -0.289 |
| G1A U2G G6A C27U C46U C66A A70U C71U | -0.249 |
| G1A U2G G6U C66A A70U | -0.329 |
| C27U A43C C66U A69G A70U C71U | -0.37 |
| G6U C66A A69G A70G C71U | -0.402 |
| G1A U2C G6A C66U A70U | -0.0837 |
| G1A U2C G6U C27U C46U C66U C71U | -0.196 |
| U2C G6U C27U A43C C66A A69G A70G | -0.156 |
| G1A U2G G6A A43C C46U C66A A70U C71U | -0.282 |
| G1A G6U C27U A43C C46U C66A A70G C71U | -0.377 |
| G1A U2C G6A A43C C46U C66U A69G A70G C71U | -0.0138 |

| Variant | yeast fitness (ln) |
| --- | --- |
| G1A U2G G6U C27U C46U C66A A70G | -0.148 |
| U2G G6U A43C A69G A70U | -0.227 |
| G1A G6A C27U A43C C46U A70G C71U | -0.315 |
| G1A U2C G6U C46U C66U A69G A70U | -0.156 |
| G1A G6U A43C C46U C66U A70U C71U | -0.432 |
| U2G G6A A43C C46U C66U A70U C71U | -0.175 |
| G1A U2C G6U C27U C46U C66U A70G C71U | -0.169 |
| U2C C66A A70U C71U | -0.0799 |
| G6U C27U C46U C66A C71U | -0.0489 |
| G1A G6U A43C C66U A70G C71U | -0.424 |
| U2C G6U C46U C66A A69G A70G | 0.0157 |
| G1A G6U C27U C46U C66A A70U C71U | -0.415 |
| C27U A43C | -0.0182 |
| U2C G6U C66U C71U | -0.139 |
| U2G G6A C27U A69G A70U | -0.151 |
| G1A U2G G6A C27U A43C A69G A70U | -0.379 |
| G1A U2G C27U C46U A69G A70G C71U | -0.292 |
| G1A G6A A43C A70U | -0.221 |
| U2C G6A C27U A43C C46U A69G A70G C71U | -0.13 |
| U2C A43C C46U C66U C71U | -0.19 |
| G1A G6U C27U A69G A70G | -0.379 |

| Variant | yeast fitness (ln) |
| --- | --- |
| G1A U2G C27U A43C C46U C66A A69G A70G | -0.146 |
| U2G C27U A43C C46U A70U C71U | -0.0906 |
| G1A U2G G6A A43C C46U A70G | -0.163 |
| U2G G6A C27U C46U C66U A70G C71U | -0.165 |
| U2C G6U C46U A70U C71U | -0.0786 |
| U2C G6U C27U A43C C66U A70G | -0.366 |
| G6A C27U C46U C66U A69G A70U | -0.196 |
| A69G A70U C71U | -0.162 |
| U2G G6A C27U A43C C46U C66A C71U | -0.283 |
| G1A U2G C27U A43C C46U A70G | -0.124 |
| G1A U2G C27U A43C A69G C71U | -0.37 |
| G6A C46U A69G A70G | -0.18 |
| A43C A69G C71U | -0.138 |
| U2G G6U C46U C66U A69G A70U | -0.264 |
| U2G G6U A43C C46U C66U A70G | -0.185 |
| G6U C27U A43C C66U A69G A70G | -0.528 |
| G6U C27U C46U A70G C71U | -0.321 |
| U2C G6U A43C C66U A69G A70U C71U | -0.479 |
| U2C G6U C27U A43C C46U A70G C71U | -0.132 |
| U2G G6A C66U A69G C71U | -0.217 |
| U2C C27U A43C A70U C71U | -0.172 |

| Variant | yeast fitness (ln) |
| --- | --- |
| G6A A43C C46U C66U A69G | -0.0394 |
| U2C C66A A70G C71U | -0.196 |
| G1A G6U C27U C66U A69G A70U C71U | -0.45 |
| A43C C66U A69G A70G | -0.166 |
| G1A U2G G6A C27U A43C | -0.235 |
| G1A U2G C27U A43C C66A C71U | -0.377 |
| U2G G6A C46U A70U | 0.00257 |
| U2G G6U A43C C66A A70U C71U | -0.43 |
| G6U A43C C46U A69G A70G | -0.232 |
| G1A A70G | -0.204 |
| G6A C27U C46U C66U A69G A70G C71U | -0.215 |
| A43C C46U C66A A70G | 0.00409 |
| G1A U2C A43C C46U C66U A69G A70G | -0.0919 |
| G1A G6U A43C C46U C66A A69G A70G C71U | -0.393 |
| G1A U2C C27U C46U C66A A70U | 0.02 |
| G1A G6A C46U A70U | -0.103 |
| U2C C27U A43C C46U A70U C71U | -0.0649 |
| U2C G6U C46U A69G A70G C71U | -0.236 |
| C27U A43C C66A A69G A70G | -0.181 |
| G1A G6A C46U A70G C71U | -0.208 |
| U2C G6U C27U A43C C46U C66U A70U | -0.173 |
